This passage reports inhibition results from ChEMBL document CHEMBL1142961, “Novel selective inhibitors of the zinc plasmodial aminopeptidase PfA-M1 as potential antimalarial agents” (J Med Chem, 2007).

Experiment [1] concerns the target T1, Aminopeptidase N (Sus scrofa) (UniProt P15145).
T1 sequence (whole entry): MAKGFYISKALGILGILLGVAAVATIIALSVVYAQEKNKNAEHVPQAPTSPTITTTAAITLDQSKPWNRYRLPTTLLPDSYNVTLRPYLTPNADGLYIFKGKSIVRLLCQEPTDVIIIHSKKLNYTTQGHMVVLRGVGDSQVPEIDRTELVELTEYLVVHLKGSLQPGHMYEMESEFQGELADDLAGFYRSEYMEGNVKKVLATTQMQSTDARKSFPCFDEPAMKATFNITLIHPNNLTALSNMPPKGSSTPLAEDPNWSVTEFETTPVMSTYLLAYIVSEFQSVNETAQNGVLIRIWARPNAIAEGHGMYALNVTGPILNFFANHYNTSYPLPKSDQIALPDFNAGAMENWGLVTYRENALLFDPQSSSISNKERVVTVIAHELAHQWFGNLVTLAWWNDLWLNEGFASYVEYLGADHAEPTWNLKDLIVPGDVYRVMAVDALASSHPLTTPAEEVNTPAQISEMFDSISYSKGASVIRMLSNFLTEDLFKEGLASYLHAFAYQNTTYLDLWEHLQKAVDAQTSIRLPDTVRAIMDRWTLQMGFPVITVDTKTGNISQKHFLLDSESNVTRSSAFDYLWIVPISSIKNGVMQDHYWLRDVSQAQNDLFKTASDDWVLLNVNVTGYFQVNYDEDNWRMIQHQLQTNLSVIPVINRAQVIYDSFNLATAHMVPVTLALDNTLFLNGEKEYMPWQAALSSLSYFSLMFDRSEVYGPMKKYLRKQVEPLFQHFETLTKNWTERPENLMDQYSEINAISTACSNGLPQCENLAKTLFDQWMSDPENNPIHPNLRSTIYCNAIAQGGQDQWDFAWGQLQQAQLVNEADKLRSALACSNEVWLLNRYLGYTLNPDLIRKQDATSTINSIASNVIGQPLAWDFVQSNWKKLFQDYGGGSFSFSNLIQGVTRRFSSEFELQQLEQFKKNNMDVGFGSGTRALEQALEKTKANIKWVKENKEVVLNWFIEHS
Kind of experiment: Inhibition of pig kidney microsomal APN at 10 uM. In a few lines: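 Porcine kidney microsomal APN (ammonium sulfate suspension) diluted 600-fold in 25 mM Tris-HCl pH 7.4. Preincubated with inhibitor for 10 min at room temperature, then Leu-pNA added (0.3 mM stock). Hydrolysis followed at 405 nm at room temperature. Rates normalized to a no-inhibitor control. Single point at 10 µM; IC50 from concentration-velocity curves. Bestatin used as reference.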

Experiment [2] deals with T2, Aminopeptidase N (Plasmodium falciparum FcB1/Columbia) (UniProt O96935).
T2 sequence (whole entry): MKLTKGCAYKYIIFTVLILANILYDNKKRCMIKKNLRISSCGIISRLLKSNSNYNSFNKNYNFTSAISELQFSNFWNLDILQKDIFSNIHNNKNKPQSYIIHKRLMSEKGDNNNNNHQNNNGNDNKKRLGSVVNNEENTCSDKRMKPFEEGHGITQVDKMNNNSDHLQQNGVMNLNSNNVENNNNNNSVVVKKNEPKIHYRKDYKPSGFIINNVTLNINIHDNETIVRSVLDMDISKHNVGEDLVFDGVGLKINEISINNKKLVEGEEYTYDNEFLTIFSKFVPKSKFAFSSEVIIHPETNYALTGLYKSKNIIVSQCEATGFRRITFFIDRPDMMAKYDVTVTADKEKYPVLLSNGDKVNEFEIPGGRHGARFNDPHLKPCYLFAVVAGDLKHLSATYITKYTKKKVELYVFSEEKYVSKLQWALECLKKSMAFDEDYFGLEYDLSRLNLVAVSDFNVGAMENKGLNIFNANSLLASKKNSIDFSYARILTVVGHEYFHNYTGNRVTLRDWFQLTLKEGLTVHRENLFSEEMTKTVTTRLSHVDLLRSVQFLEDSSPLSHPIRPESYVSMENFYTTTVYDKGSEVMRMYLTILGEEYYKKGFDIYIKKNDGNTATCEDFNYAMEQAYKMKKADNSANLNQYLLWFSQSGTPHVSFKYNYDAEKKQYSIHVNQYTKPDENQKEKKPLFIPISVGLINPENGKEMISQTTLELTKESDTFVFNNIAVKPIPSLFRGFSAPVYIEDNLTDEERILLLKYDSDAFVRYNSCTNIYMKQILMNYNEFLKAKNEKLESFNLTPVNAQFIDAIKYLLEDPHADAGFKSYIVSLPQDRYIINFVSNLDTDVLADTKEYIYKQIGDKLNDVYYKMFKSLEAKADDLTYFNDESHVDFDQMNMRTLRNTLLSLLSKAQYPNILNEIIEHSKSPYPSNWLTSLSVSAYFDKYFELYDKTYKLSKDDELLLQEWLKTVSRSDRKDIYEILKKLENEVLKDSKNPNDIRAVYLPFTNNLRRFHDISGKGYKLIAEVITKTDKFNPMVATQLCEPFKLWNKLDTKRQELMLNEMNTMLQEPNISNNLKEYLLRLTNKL
Kind of experiment: Inhibition of Plasmodium falciparum FcB1 M1 aminopeptidase at 10 uM. The gist of the method:
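Native enzyme purified from P. falciparum FcB1, diluted 10-fold in 25 mM Tris-HCl pH 7.4. Preincubated with inhibitor for 10 min at room temperature, then Leu-pNA substrate added (0.3 mM stock, Km 0.099 mM). Kinetics followed at 405 nm at room temperature. Initial velocities normalized to a no-inhibitor control. Single-point screen at 10 µM; IC50 from velocity versus inhibitor concentration curves. Bestatin used as reference.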

Structures are written as SMILES.

Turning to `NC(C(=O)NO)C(=O)N1CCc2ccccc2C1` (configuration not stated), the inhibition was determined as 32% in experiment [1] and 49% in experiment [2].
On the same counts, the results for `O=C(NO)C(Cc1ccccc1)C(=O)N1CCC2(CCNc3ccccc3O2)CC1` (configuration not stated) are 32% and 7%.
On the same counts, the results for `CC(C)CC(C(=O)NO)C(=O)N1CCC2(CCNc3ccccc3O2)CC1` (configuration not stated) are 21% and 16%.
On the same counts, the results for `Cc1ccccc1CNC(=O)C(Cc1cccc(Oc2ccccc2)c1)C(=O)NO` (configuration not stated) are 86% and 99%.
Regarding `O=C(NO)C(Cc1ccccc1)C(=O)NCc1cccnc1` (configuration not stated), the inhibition was 15% in experiment [1] and -6% in experiment [2].
Consider `O=C(NO)C(Cc1cccc(Oc2ccccc2)c1)C(=O)NC1CCN(Cc2ccccc2)CC1` (configuration not stated), for which the inhibition in experiment [1] was determined as 72%; in experiment [2] it was 5%.
Turning to `CC(C)CN(CCCCc1ccccc1)C(=O)CC(=O)NO`, the inhibition was found to be 45% in experiment [1] and 22% in experiment [2].
Taken in the same sequence, the figures for `NC(C(=O)NO)C(=O)NCc1cccc(-c2ccccc2)c1` (configuration not stated) were 62% and 35%.
Taken in the same sequence, the figures for `O=C(CC(=O)N1CCC(Cc2ccccc2)CC1)NO` were 23% and 7%.
On the same counts, the results for `NC(C(=O)NO)C(=O)N1CCN(C(c2ccccc2)c2ccccc2)CC1` (configuration not stated) are 10% and -5%.
For `NC(C(=O)NO)C(=O)N1CCC(Cc2ccccc2)CC1` (configuration not stated), the inhibition in experiment [1] was found to be 39%; in experiment [2], 45%.
On the same counts, the results for `CC(C)CC(C(=O)NO)C(=O)N1CCN(C(c2ccccc2)c2ccccc2)CC1` (configuration not stated) are 19% and -2%.
`O=C(NO)C(Cc1cccc(Oc2ccccc2)c1)C(=O)N1CCN(Cc2ccc3c(c2)OCO3)CC1` (configuration not stated): the inhibition in experiment [1] was 31%; in experiment [2], 97%.
Consider `O=C(NO)C(Cc1cccc(Oc2ccccc2)c1)C(=O)N1CCN(C(c2ccccc2)c2ccccc2)CC1` (configuration not stated), for which the figures for the inhibition in experiment [1] and in experiment [2] were 41% and -6%, respectively.
On the same counts, the results for `CC(C)CN(CCCCc1ccccc1)C(=O)C(Cc1ccccc1)C(=O)NO` (configuration not stated) are 28% and 45%.
As to `CC(C)CC(C(=O)NO)C(=O)N1CCN(Cc2ccc3c(c2)OCO3)CC1` (configuration not stated), the results for the inhibition in experiment [1] and in experiment [2] were 19% and 21%, respectively.
Taken in the same sequence, the figures for `CC(C)CC(C(=O)NO)C(=O)NC1CCN(Cc2ccccc2)CC1` (configuration not stated) were 57% and 3%.
Taken in the same sequence, the figures for `O=C(CC(=O)NC1CCN(Cc2ccccc2)CC1)NO` were 14% and -2%.
Taken in the same sequence, the figures for `COc1cccc(CC(C(=O)NO)C(=O)NCc2cccc(Oc3ccccc3)c2)c1` (configuration not stated) were 69% and 68%.
On to `CC(C)CC(C(=O)NO)C(=O)NCc1cccc(-c2ccccc2)c1` (configuration not stated), for which the inhibition worked out at 95% in experiment [1] and 69% in experiment [2].
On the same counts, the results for `CN(CCCCc1ccccc1)C(=O)C(N)C(=O)NO` (configuration not stated) are 10% and 12%.
Regarding `O=C(NO)C(Cc1ccccc1)C(=O)N1CCN(C(c2ccccc2)c2ccccc2)CC1` (configuration not stated), the inhibition in experiment [1] amounted to 14%; in experiment [2] it was 0%.
On the same counts, the results for `NC(C(=O)NO)C(=O)NCCc1ccccc1` (configuration not stated) are 25% and -8%.
Turning to `O=C(NO)C(Cc1cccc(Oc2ccccc2)c1)C(=O)N1CCC(n2c(=O)[nH]c3ccccc32)CC1` (configuration not stated), the figures for the inhibition in experiment [1] and in experiment [2] were 76% and 74%, respectively.
On the same counts, the results for `CN(CCCNC(=O)C(N)C(=O)NO)c1ccccc1` (configuration not stated) are 18% and 3%.
On the same counts, the results for `CC(C)CC(C(=O)NO)C(=O)NCCc1ccccn1` (configuration not stated) are 86% and 30%.
On the same counts, the results for `O=C(CC(=O)N[C@H]1CCN(Cc2ccccc2)C1)NO` are 19% and -3%.
Consider `CC(C)CC(C(=O)NO)C(=O)NC1Cc2ccccc2C1` (configuration not stated), for which the inhibition in experiment [1] worked out at 93%; in experiment [2], 61%.
On the same counts, the results for `CC(C)CC(C(=O)NO)C(=O)NCCNc1cccc2ccccc12` (configuration not stated) are 93% and 42%.
Taken in the same sequence, the figures for `CC(C)CC(C(=O)NO)C(=O)N(C)CCCCc1ccccc1` (configuration not stated) were 20% and 2%.
On to `O=C(NO)C(Cc1ccccc1)C(=O)N[C@H]1CCN(Cc2ccccc2)C1` (some centres not stated), for which the inhibition in experiment [1] is 28%; in experiment [2] it was 43%.
On the same counts, the results for `O=C(NO)C(Cc1cccc(Oc2ccccc2)c1)C(=O)N1CCN(Cc2ccccc2)CC1` (configuration not stated) are 47% and 84%.
On the same counts, the results for `O=C(CC(=O)NCc1cccc(Oc2ccccc2)c1)NO` are 55% and 44%.
`O=C(CC(=O)N1CCN(C(c2ccccc2)c2ccccc2)CC1)NO`: the inhibition was 14% in experiment [1] and 21% in experiment [2].
Taken in the same sequence, the figures for `NC(C(=O)NO)C(=O)NCc1cccnc1` (configuration not stated) were 24% and -6%.
Taken in the same sequence, the figures for `CN(CCCCc1ccccc1)C(=O)C(Cc1ccccc1)C(=O)NO` (configuration not stated) were 53% and 76%.
On the same counts, the results for `NC(C(=O)NO)C(=O)N1CCN(Cc2ccccc2)CC1` (configuration not stated) are -5% and 18%.
In the case of `NC(C(=O)NO)C(=O)N1CCC2(CCNc3ccccc3O2)CC1` (configuration not stated), the inhibition in experiment [1] is 9%; in experiment [2], -4%.
On the same counts, the results for `CC(C)CC(C(=O)NO)C(=O)NCCCN(C)c1ccccc1` (configuration not stated) are 81% and 66%.
Consider `NC(C(=O)NO)C(=O)NCc1ccc(Cl)cc1` (configuration not stated), for which the figures for the inhibition in experiment [1] and in experiment [2] were 54% and 5%, respectively.
Consider `CN(Cc1ccccc1)C(=O)C(Cc1ccccc1)C(=O)NO` (configuration not stated), for which the inhibition worked out at 36% in experiment [1] and 45% in experiment [2].
For the compound `CC(C)CC(C(=O)NO)C(=O)N(C)Cc1ccccc1` (configuration not stated), the inhibition in experiment [1] came out at 37%; in experiment [2] it was 23%.
For the compound `O=C(CC(=O)N1CCN(c2ccccc2)CC1)NO`, the inhibition was 11% in experiment [1] and -9% in experiment [2].
Taken in the same sequence, the figures for `O=C(NO)C(Cc1ccccc1)C(=O)N1CCC2(CC1)C(=O)NCN2c1ccccc1` (configuration not stated) were 22% and 40%.
Taken in the same sequence, the figures for `O=C(CC(=O)NCc1ccc(C(F)(F)F)cc1)NO` were 40% and 1%.
Taken in the same sequence, the figures for `NC(C(=O)NO)C(=O)N(CCc1ccccc1)Cc1ccccc1` (configuration not stated) were 34% and 4%.
